Results on six molecules are retold here after ChEMBL document CHEMBL5154773, “Development of Sulfamoylated 4-(1-Phenyl-1H-1,2,3-triazol-4-yl)phenol Derivatives as Potent Steroid Sulfatase Inhibitors for Efficient Treatment of Breast Cancer” (J Med Chem, 2022).

A short description of data set [1]: Toxicity in BALB/c mouse assessed as weight change of kidney at 10 to 50 mg/kg, po for 5 days a week for 2 weeks. Particulars: in vivo, 336 h, dose 10-50 mg/kg. In kind it is organism-based. The method, boiled down: (§1)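 Female BALB/c mice, three per dose, received oral doses of 10 mg/kg/day, 5 days a week for 2 weeks. Later mice received 20 or 50 mg/kg. Body weight and general health, including feces, were followed. After cervical dislocation, liver, kidney and spleen were weighed, and liver, kidneys, intestines and spleen were assessed macroscopically.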

A short description of data set [2]: Toxicity in BALB/c mouse assessed as weight change of spleen at 10 to 50 mg/kg, po for 5 days a week for 2 weeks. In kind it is organism-based. The conditions noted are these: in vivo, 336 h, dose 10-50 mg/kg. In short, it runs like this:
as §1

The nature of data set [3]: Toxicity in BALB/c mouse assessed as change in feces consistency at 50 mg/kg, po for 5 days a week for 2 weeks. Type of data set: organism-based. Particulars: in vivo, 336 h. In short, it runs like this:
as §1

Data set [4] is described as follows: Toxicity in BALB/c mouse assessed as macroscopic changes in kidneys at 10 to 50 mg/kg, po for 5 days a week for 2 weeks. The conditions noted are these: in vivo, 336 h, dose 10-50 mg/kg. In kind it is organism-based. The method, boiled down: as §1
A further data set relates to Mus musculus. The data set is described as follows: In vivo inhibition of STS in BALB/c mouse allografted with mouse 67NR cells assessed as reduction in estradiol level in plasma at 50 mg/kg, po administered 5 days a week by ELISA. In kind it is functional, organism-based. Particulars: time 1.0 weeks.
The nature of data set [5]: Toxicity in BALB/c mouse allografted with mouse 67NR cells assessed as increase in blood urea levels at 50 mg/kg, po for 5 days a week. Particulars: in vivo, 168 h, time 1 weeks. In kind it is organism-based.
Data set [6] is described as follows: Toxicity in BALB/c mouse allografted with mouse 67NR cells assessed as decrease in spleen weight at 50 mg/kg, po for 5 days a week. The conditions noted are these: in vivo, 168 h, time 1 weeks. Type of data set: organism-based.
Data set [7] is described as follows: Toxicity in BALB/c mouse assessed as toxic effects at 10 to 50 mg/kg, po for 5 days a week for 2 weeks. In kind it is organism-based. Particulars: in vivo, 336 h, dose 10-50 mg/kg. In short, it runs like this:
as §1

Data set [8] in a line: Toxicity in BALB/c mouse assessed as weight change of liver at 10 to 50 mg/kg, po for 5 days a week for 2 weeks. In kind it is organism-based. Particulars: in vivo, 336 h, dose 10-50 mg/kg. The method, boiled down:
as §1

Data set [9] in a line: Toxicity in BALB/c mouse allografted with mouse 67NR cells assessed as enlarged liver at 50 mg/kg, po for 5 days a week. Type of data set: organism-based. Particulars: in vivo, 168 h, time 1 weeks.
A short description of data set [10]: Toxicity in BALB/c mouse assessed as macroscopic changes in spleen at 10 to 50 mg/kg, po for 5 days a week for 2 weeks. Particulars: in vivo, 336 h, dose 10-50 mg/kg. Type of data set: organism-based. The method, boiled down: as §1
The nature of data set [11]: In vivo inhibition of STS in BALB/c mouse allografted with mouse 67NR cells assessed as residual enzyme activity in tumor lysates using [3H]E1S as substrate at 50 mg/kg, po for 5 days a week followed by incubation of tumor lysates with [3H]E1S for 3 hrs by radioisotope enzymatic assay (reference value: 100%). Type of data set: functional, Neoplasm. The conditions noted are these: time 1 weeks.

Data set [12] in a line: Toxicity in BALB/c mouse allografted with mouse 67NR cells assessed as effect on hematocrit levels at 50 mg/kg, po for 5 days a week. The conditions noted are these: in vivo, 168 h, time 1 weeks. Type of data set: organism-based.
A short description of data set [13]: Toxicity in BALB/c mouse allografted with mouse 67NR cells assessed as increase in granulocyte count at 50 mg/kg, po for 5 days a week. Type of data set: organism-based. Particulars: in vivo, 168 h, time 1 weeks.
Data set [14] is described as follows: Toxicity in BALB/c mouse allografted with mouse 67NR cells assessed as effect on hemoglobin levels at 50 mg/kg, po for 5 days a week. Type of data set: organism-based. Particulars: in vivo, 168 h, time 1 weeks.
Data set [15] is described as follows: Toxicity in BALB/c mouse assessed as maximum tolerated dose administered orally for 5 days a week. Particulars: in vivo, route po, time 1 weeks. In short, it runs like this:
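Female Balb/c mice, three per dose, were dosed per os, starting at 10 mg/kg/day and then at 20 and 50 mg/kg, 5 days a week for 2 weeks. Body weight and general health were followed. At autopsy, liver, kidney and spleen were weighed and examined macroscopically.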

Data set [16] is described as follows: In vivo inhibition of STS in BALB/c mouse allografted with mouse 67NR cells assessed as residual enzyme activity in liver lysates using [3H]E1S as substrate at 50 mg/kg, po for 5 days a week followed by incubation of […] with [3H]E1S for 3 hrs by radioisotope enzymatic assay (reference value: 100%). The conditions noted are these: time 1 weeks. Type of data set: functional.

Data set [17] can be described thus: Toxicity in BALB/c mouse allografted with mouse 67NR cells assessed as increase in monocyte count at 50 mg/kg, po for 5 days a week. Type of data set: organism-based. Particulars: in vivo, 168 h, time 1 weeks.
The nature of data set [18]: Toxicity in BALB/c mouse assessed as macroscopic changes in intestines at 10 to 50 mg/kg, po for 5 days a week for 2 weeks. The conditions noted are these: in vivo, 336 h, dose 10-50 mg/kg. Type of data set: organism-based. In short, it runs like this: as §1
Data set [19] in a line: Toxicity in BALB/c mouse allografted with mouse 67NR cells assessed as decrease in lymphocyte count at 50 mg/kg, po for 5 days a week. In kind it is organism-based. Particulars: in vivo, 168 h, time 1 weeks.
The nature of data set [20]: Toxicity in BALB/c mouse assessed as macroscopic changes in liver at 10 to 50 mg/kg, po for 5 days a week for 2 weeks. Type of data set: organism-based. The conditions noted are these: in vivo, 336 h, dose 10-50 mg/kg. The method, boiled down: as §1
A short description of data set [21]: Toxicity in BALB/c mouse allografted with mouse 67NR cells assessed as effect on erythrocyte count at 50 mg/kg, po for 5 days a week. Type of data set: organism-based. Particulars: in vivo, 168 h, time 1 weeks.
Data set [22] is described as follows: Toxicity in BALB/c mouse assessed as body weight loss at 10 to 50 mg/kg, po for 5 days a week for 2 weeks. The conditions noted are these: in vivo, 336 h, dose 10-50 mg/kg. Type of data set: organism-based. In short, it runs like this:
as §1

Data set [23] concerns the target T1, Steryl-sulfatase (Homo sapiens) (UniProt P08842).
T1 sequence (whole entry): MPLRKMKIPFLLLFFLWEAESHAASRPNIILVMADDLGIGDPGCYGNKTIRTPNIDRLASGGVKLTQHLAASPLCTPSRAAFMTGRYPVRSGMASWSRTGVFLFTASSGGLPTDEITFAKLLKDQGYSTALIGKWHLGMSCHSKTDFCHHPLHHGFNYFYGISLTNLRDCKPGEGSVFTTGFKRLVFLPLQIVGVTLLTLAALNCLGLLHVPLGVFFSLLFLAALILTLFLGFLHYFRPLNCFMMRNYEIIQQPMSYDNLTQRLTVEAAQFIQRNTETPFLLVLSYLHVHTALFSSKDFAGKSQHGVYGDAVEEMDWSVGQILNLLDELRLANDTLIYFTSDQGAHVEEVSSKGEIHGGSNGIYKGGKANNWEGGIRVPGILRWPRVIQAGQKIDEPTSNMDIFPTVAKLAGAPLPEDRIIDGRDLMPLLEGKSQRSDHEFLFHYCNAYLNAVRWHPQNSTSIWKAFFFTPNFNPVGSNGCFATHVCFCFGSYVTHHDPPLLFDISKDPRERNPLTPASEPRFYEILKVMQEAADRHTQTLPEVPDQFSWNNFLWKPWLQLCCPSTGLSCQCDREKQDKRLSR
As to the kind of experiment: Inhibition of STS in human MCF7 cells assessed as residual enzyme activity using [3H]E1S as substrate at 100 nM incubated for 20 hrs by radioisotope cellular assay relative to control. Type of data set: cell-based. In short, it runs like this: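 MCF-7 cells were grown in DMEM with 10% FBS to 80% confluence, then seeded at 1 × 10⁵ cells/well. Cells were incubated 20 h at 37 °C, 5% CO₂, in serum-free medium with [³H]E1S (3 nM, 4 × 10⁴ Bq), with or without inhibitor at 100, 10 or 1 nM. The hydrolysis product in the collected medium was extracted into toluene and counted by scintillation. Run in triplicate.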

Data set [24] in a line: Antitumor activity against mouse 67NR cells allografted in BALB/c mouse assessed as tumor growth inhibition at 50 mg/kg, po for 5 days a week and measured 3 times a week relative to control. Type of data set: functional. The conditions noted are these: 168 h, time 1 weeks, read-out: TGI. The method, boiled down: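 Female BALB/c mice, 7–8 weeks old, received 1.5 × 10⁵ 67NR cells in 0.05 mL Hanks fluid into the mammary fat pad. At about 50 mm³ average tumor volume, mice were randomized to six groups of nine. Dosing was 50 mg/kg b.w. orally, 5 days a week, for 17 days of observation. Tumor volume was measured three times weekly. TGI was calculated from tumor volume versus the control group, using one-way ANOVA with Dunnett test.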

A short description of data set [25]: Toxicity in BALB/c mouse allografted with mouse 67NR cells assessed as body weight loss at 50 mg/kg, po for 5 days a week and measured 3 times a week relative to control. In kind it is organism-based. Particulars: in vivo, 168 h, time 1 weeks.
The nature of data set [26]: Toxicity in BALB/c mouse allografted with mouse 67NR cells assessed as increase in alanine aminotransferase levels in plasma at 50 mg/kg, po for 5 days a week. In kind it is organism-based. The conditions noted are these: in vivo, 168 h, time 1 weeks.

The source made the active and inactive calls. The calls are words filed in the database; no cut-off is given here.

For the molecule `NS(=O)(=O)Oc1ccc(-c2cn(-c3cccc(Cl)c3)nn2)cc1`, the Activity entry in data set [1] was “Non-Toxic”; in data set [2], “Non-Toxic”; in data set [3], “Toxic”; in data set [4], “Non-Toxic”; in data set [5], “Toxic”; in data set [6], “Toxic”. Further, the Activity result is given as “Non-Toxic” in data set [7]; “Non-Toxic” in [8]; “Non-Toxic” in data set [9]; “Non-Toxic” in data set [10]; 5.8% in [11]; “Non-Toxic” in data set [12]. For the same molecule, the Activity result in data set [13] was “Toxic”; in [14], “Non-Toxic”; in data set [16], 12.1%; in data set [17], “Toxic”; in data set [18] it was “Non-Toxic”; in data set [19], “Toxic”. Moreover, the Activity result in [20], in data set [21] and in data set [22] was “Non-Toxic” in each case. Moreover, the inhibition result in the data set on Mus musculus is “Active”. Moreover, the MTD at 168 h in [15] amounted to 50 mg/kg.
Turning to `NS(=O)(=O)Oc1ccc(-c2cn(-c3ccc(F)cc3C(F)(F)F)nn2)cc1`, the Activity in [23] stood at 2.4%.
Same read-out and setting: then `NS(=O)(=O)Oc1ccc(-c2cn(-c3cccc(C(F)(F)F)c3)nn2)cc1`, with 1.3%.
For the molecule `NS(=O)(=O)Oc1ccc(-c2cn(-c3cc(Cl)cc(Cl)c3)nn2)cc1`, the Activity result in data set [1] was “Non-Toxic”; in [2], “Non-Toxic”; in data set [3], “Toxic”; in data set [4] it was “Non-Toxic”; in data set [5] it was “Toxic”; in data set [6], “Toxic”. In addition, the Activity result is listed as “Non-Toxic” in [7]; “Non-Toxic” in [8]; “Toxic” in data set [9]; “Non-Toxic” in data set [10]; 5.1% in data set [11]; “Non-Toxic” in data set [12]. Also, the Activity entry in data set [13] was “Toxic”; in data set [14] it was “Non-Toxic”; in data set [16], 14.5%; in [17], “Toxic”; in [18] it was “Non-Toxic”; in [19] it was “Toxic”. For the same molecule, the Activity entry in [20], in [21] and in [22] was “Non-Toxic” in each case. For the same molecule, the inhibition in vivo at 50 mg/kg in data set [24] amounted to 51%. Besides, the inhibition entry with Mus musculus is “Active”. Besides, in data set [15], the MTD at 168 h came out at 50 mg/kg.
As for `NS(=O)(=O)Oc1ccc(-c2cn(-c3cccc(F)c3)nn2)cc1`, the Activity entry in data set [1] is given as “Non-Toxic”; in data set [2] it was “Non-Toxic”; in data set [3] it was “Toxic”; in [4], “Non-Toxic”; in data set [5], “Toxic”; in [6], “Toxic”. In addition, the Activity result is “Non-Toxic” in data set [7]; “Non-Toxic” in [8]; “Toxic” in data set [9]; “Non-Toxic” in [10]; 4.5% in data set [25]; 5.2% in [11]. Also, the Activity result in data set [12] is recorded as “Non-Toxic”; in [26] it was “Toxic”; in data set [13] it was “Toxic”; in [14], “Non-Toxic”; in data set [16], 13.6%; in data set [17], “Toxic”. Besides, the Activity result in data set [18] is “Non-Toxic”; in data set [19], “Toxic”; in data set [20], “Non-Toxic”; in data set [21], “Non-Toxic”; in data set [22], “Non-Toxic”. Also, in the data set on Mus musculus, the inhibition entry was “Active”. In addition, the MTD at 168 h in data set [15] stood at 50 mg/kg.
In the case of `NS(=O)(=O)Oc1ccc(-c2cn(-c3ccc(C(F)(F)F)cc3)nn2)cc1`, the Activity in data set [23] turned out to be 2.9%.

A word on the MTD: it is the highest dose tested that stayed within the study's limit of toxicity.
